# PubChem BioAssay AID652000 (Sanford-Burnham Center for Chemical Genomics, 2013)
# In all, about 2,400 compounds went through this assay and fewer than 10 were called active. Only a sample is shown. A number with no mark means an inactive call.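 Rule for the calls: active = activation of at least 50%; inactive = the rest.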
# Molecular target: G-protein coupled receptor 183 (Homo sapiens) (UniProt P32249)
# Test: EBI2 agonist activity of antagonist hits, confirmation, counter-screen for EBI2 antagonist project, cell-based, single concentration, agonist mode, luminescence (AID 652000)
# Conditions: EBI2-expressing cells, 60 min, at 5 µM, hits give high values, 0% vehicle, 100% 7α,25-dihydroxycholesterol control
# In short: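 Material: beta-arrestin reporter cell line | Probe or stimulus: Test wells without oxysterol | Compound: Single concentration, 2.5 nL of 10 mM stock | Times: Overnight seeding and 60-min compound at 37°C, 60-min detection at 25°C | Signal: Luminescence after adding detection reagent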
# G-protein coupled receptor 183 (Homo sapiens), sequence (P32249 whole entry, looked up): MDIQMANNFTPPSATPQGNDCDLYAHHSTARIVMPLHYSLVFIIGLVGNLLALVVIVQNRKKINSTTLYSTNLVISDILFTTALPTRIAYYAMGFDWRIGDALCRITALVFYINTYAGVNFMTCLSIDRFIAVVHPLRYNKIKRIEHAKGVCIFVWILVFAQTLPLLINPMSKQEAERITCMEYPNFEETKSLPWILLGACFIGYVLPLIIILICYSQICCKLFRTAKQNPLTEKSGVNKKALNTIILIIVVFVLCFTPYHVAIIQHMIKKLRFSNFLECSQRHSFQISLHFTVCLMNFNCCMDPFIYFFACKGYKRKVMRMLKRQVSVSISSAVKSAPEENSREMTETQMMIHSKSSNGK
row,SMILES,activation [%]
1,O=C(NCc1ccc(Cl)cc1)C1CCN(S(=O)(=O)c2cccs2)CC1,0.21
2,O=C(CCNS(=O)(=O)c1ccccc1)NCCSc1ccc(Br)cc1,-1.84
3,Cc1ccc(O/C=C2\OC(=O)c3ccccc32)cc1,-0.84
4,O=C(COc1ccc2ccccc2c1)N1CCN(C(=O)c2cccs2)CC1,0.16
5,COc1ccc(/C=C/C(=O)c2ccc(OC)cc2O)cc1,-0.61
6,Fc1ccc(N2CCN(Cc3cnc(Oc4ccc(Br)cc4)s3)CC2)cc1,1.8
7,CCOC(=O)N1CCN(C(=O)COc2ccc(Cl)cc2C)CC1,0.57
8,CN(Cc1ccc(F)cc1)C(=O)COc1ccc2ccccc2c1,0.62
9,Cc1ccc(S(=O)(=O)N2CCN(C(=O)CSc3cc(C)ccc3C)CC2)c(C)c1,1.03
10,Cc1ccc2oc(=O)c3cnn(CC(=O)N(Cc4ccco4)C4CCCCC4)c3c2c1,-0.75
11,Cc1cc(C)cc(Oc2nc3c(C)cccn3c(=O)c2/C=C(\C#N)C(=O)NC2CCS(=O)(=O)C2)c1 (stereo not drawn),-1.11
12,Cc1cc(Cl)c2oc(C(=O)N3CCC(O)(c4ccccc4)CC3)c(C)c2c1,-0.43
13,COc1ccc(CNC(=O)CN(c2ccc(OC)c(Cl)c2)S(=O)(=O)c2ccc(C)cc2)cc1,-1.61
14,Cc1ccc(N2CC(C(=O)Nc3ccc(S(=O)(=O)N4CCCC4)cc3)CC2=O)cc1C (stereo not drawn),1.21
15,O=C(C(c1ccccc1)c1ccccc1)N1CCN(CC(O)COc2ccccc2)CC1 (stereo not drawn),-0.02
16,O=C(CC(c1ccccc1)c1ccccc1)NCC(O)c1ccc([N+](=O)[O-])cc1 (stereo not drawn),-0.61
17,Cc1ccc(S(=O)(=O)N2CCN(CC(=O)N/N=C/c3ccc(Br)s3)CC2)cc1,0.71
18,N#CC(=C1CCCC1)c1nc(-c2ccc(Cl)cc2)cs1,-0.93
19,Cc1cc(OCC(=O)N2CCN(c3ncccn3)CC2)ccc1Cl,1.39
20,O=C(/C=C/c1ccc(Cl)cc1)N1CCN(c2ccccc2[N+](=O)[O-])CC1,1.03
21,O=C(Nc1ncc2c(n1)CC(c1ccco1)CC2=O)c1ccc(Cl)cc1 (stereo not drawn),1.34
22,CCOc1ccc(CCN2C(=S)N([C@@H](CC(C)C)CN3CCC[C@@H]3CN3C(=S)NC[C@@H]3Cc3ccc(O)cc3)C[C@@H]2Cc2ccc(O)cc2)cc1,-0.93

row,SMILES,activation [%]
1,COc1ccc(OCC(=O)N2CCN(C(=O)COc3ccccc3)CC2)cc1,-0.25
2,O=C(NNC(=O)c1ccc2ccccc2c1)c1ccc(Cl)cc1,0.21
3,COc1cccc(-c2cc(C(=O)N3CCN(c4ccccc4OC)CC3)no2)c1,-0.66
4,COc1ccc(-c2cc(C3CCN(c4ncccc4[N+](=O)[O-])CC3)[nH]n2)cc1,-0.52
5,FC(F)(F)Oc1ccccc1C(c1nnnn1C1CCCCC1)N1CCN(C/C=C/c2ccccc2)CC1 (stereo not drawn),2.25
6,Cc1ccc(OCC(=O)N2CCN(C(=O)c3cccnc3)CC2)cc1,0.16
7,CC1CCc2sc3nc(N4CCN(CCO)CC4)n4ncnc4c3c2C1 (stereo not drawn),1.12
8,Cc1nc2ccc(C(=O)N3CCN(c4ccccc4)CC3)cc2s1,-1.39
9,Cc1cs/c(=N\N=C\c2ccc(O)cc2)n1Cc1ccco1,-0.2
10,CCOc1ccc(CN(Cc2ccco2)S(=O)(=O)c2ccc(-n3cnnn3)c(OC)c2)cc1,0.3
11,Fc1ccccc1/C=N/Nc1cc(N2CCCCC2)ncn1,-1.29
12,CC(C)Cn1c(N2CCN(C(=O)/C=C/c3ccccc3)CC2)nc2ccccc21,-1.2
13,COc1cccc(NC(=O)Cn2c3ccccc3c3nc4n(c(=O)c32)CCS4)c1,-1.89
14,Cc1ccc(OCCNC(=O)CCNS(=O)(=O)c2ccc(Br)cc2)cc1,-0.93
15,CCN(CC(=O)NCc1cccs1)C(=O)/C=C/c1ccc(C)cc1,0.57
16,Cc1cccc(N2CCN(C(=O)c3cc4c(=O)[nH]c5ccccc5c4n3C)CC2)c1C,2.57
17,O=C(COc1ccc2c(c1)CCC2)N1CCN(c2ccc(F)cc2)CC1,-1.43
18,O=C(COc1ccc(Cl)cc1)N1CCN(c2cccc(C(F)(F)F)c2)CC1,1.62
19,Cc1nc(-c2ccccc2)sc1C(=O)/C=C/c1ccccc1,1.39
20,N#Cc1ccc(C(c2nnnn2CCc2ccccc2)N2CCCCCC2)cc1 (stereo not drawn),0.07
21,COc1ccccc1N1CCN(C(=O)c2cc(=O)c3cc(C)ccc3o2)CC1,0.39
22,O=C(c1cc2cc(F)ccc2[nH]1)N1CCN(c2ccc(F)cc2)CC1,1.94

row,SMILES,activation [%]
1,COc1ccc(NC(=O)N2CCC(Cc3ccccc3)CC2)cc1,-0.34
2,Cc1ccc(-c2nn(-c3ccccc3)cc2/C=C/C(=O)Nc2cccc(S(N)(=O)=O)c2)cc1,1.07
3,Cc1cccc(NC(=O)CN2CCN(C(=O)C3CCN(C(=O)/C=C/c4ccccc4)CC3)CC2)c1C,-0.88
4,Cc1ccc2oc(=O)c3cnn(CC(=O)N4CCCCCC4)c3c2c1,-0.61
5,CC(=O)c1nn(-c2ccc(C)cc2)cc1C(=O)c1cccc(Br)c1,1.07
6,COc1ccc([C@H]2CC(=O)C=C(c3ccc(C)cc3)C2)cc1,1.12
7,CCOc1ccc(C(C)=O)cc1COC(=O)c1cnc(Cl)c(Cl)c1,-0.57
8,O=C(c1cc2ccccc2s1)N1CCN(c2ccccn2)CC1,-1.48
9,CCC1Nc2ncnc(N3CCN(c4ccccc4)CC3)c2N(Cc2ccc(Cl)cc2)C1=O (stereo not drawn),-4.52
10,CC1(Cc2ccccc2C#N)C(=O)Nc2ccc(-c3ccc4[nH]ccc4c3)cc21 (stereo not drawn),-0.66
11,O=C(c1cc2ccccc2o1)N1CCN(S(=O)(=O)c2ccc(Cl)s2)CC1,0.16
12,COc1ccc(Nc2cc(Sc3ccc(OC)cc3)ncn2)cc1,-0.07
13,COc1ccc(-n2c(Cc3cccn3C)nnc2SCC(=O)Nc2cc(C)cc(C)c2)cc1,0.66
14,COc1ccc([C@H]2CC(=O)C=C(/C=C/c3ccc(Cl)cc3)C2)cc1,-0.43
15,COc1ccccc1CCNC(=O)C1CCN(C(=O)/C=C/c2ccccc2)CC1,-0.16
16,COc1ccc(C(c2nnnn2C2CCCC2)N2CCN(C/C=C/c3ccccc3)CC2)cc1 (stereo not drawn),-0.25
17,CN1CCc2ccccc2C1Cc1ccccc1NC(=O)c1sc2ccccc2c1Cl (stereo not drawn),-0.98
18,Cc1ccc(-n2ncc3c(=O)n(-c4ccc(C)c(C)c4)c(-c4ccco4)nc32)cc1,-1.66
19,O=C(Nc1ccc(S(=O)(=O)N2CCCCC2)cc1)C1CC(=O)N(c2ccc(F)cc2)C1 (stereo not drawn),0.98
20,O=C(c1cc(=O)c2ccccc2o1)N1CCN(c2ccccc2)CC1,2.48
21,CCCC1CCC(=NNC(=S)NCCc2ccccc2)CC1 (stereo not drawn),-1.07
22,Cc1cccc(N=C2NC(=O)/C(=C/c3cn(C)c4ccccc34)S2)c1,-0.07

row,SMILES,activation [%]
1,COc1ccc(-c2cc(NC=O)c3ncc(-c4cccc(C(=O)N(C)C)c4)n3c2)c(OC)c1,-1.02
2,Cc1ccc(CSCCNC(=O)CN(c2ccc(F)cc2)S(C)(=O)=O)cc1,0.84
3,CC(C)N(Cc1ccccc1)C(=S)Nc1ccc(OC(F)F)cc1,0.07
4,CC(C)Cc1ccc(-c2cc3nc(NCc4cccc(Cl)c4)ccn3n2)cc1,-1.2
5,CCOC(=O)N1CCN(C(=O)CSc2ccc(Cl)cc2)CC1,2.07
6,Cc1ccc(SCC(=O)N2CCN(c3ccc(F)cc3)CC2)cc1,4.12
7,CC(=O)/C(=N\Nc1ccc(Cl)cc1Cl)Sc1cccc2cccnc12,-1.34
8,O=C(NCc1ccc(Cl)cc1)c1cc(=O)nc2sc(-c3ccccc3)nn12,-0.48
9,COc1ccc(OC)c(C(=O)c2coc3ccc(O)c(CN4CCOCC4)c23)c1,0.62
10,O=C(/C=C/c1cccc(C(F)(F)F)c1)N1CCN(c2ccccn2)CC1,-0.93
11,Cc1cccc(OCC(O)CN2CCN(S(=O)(=O)c3ccc(C)cc3C)CC2)c1 (stereo not drawn),-0.98
12,COc1ccc(-c2cn(-c3ccc(OC)cc3)c(=S)[nH]2)cc1,1.66
13,O=C(CSc1ccccc1)Nc1cc(Cl)ccc1Oc1ccccc1,-1.48
14,CCC(C)(C)NC(=O)c1cc([N+](=O)[O-])ccc1N1CCCCC1,-1.43
15,CCOC(=O)N1CCN(C(=O)COc2ccc(Br)cc2)CC1,1.84
16,O=C(NCCNc1ccc([N+](=O)[O-])cc1)c1cccc2c(Br)cccc12,0.12
17,COc1ccccc1N1CCN(C(=O)c2cc(-c3ccc(Br)cc3)on2)CC1,1.43
18,Cc1cccc(C)c1-n1nnnc1C(CCc1ccccc1)N1CCN(C/C=C/c2ccccc2)CC1 (stereo not drawn),-1.39
19,O=C(CCc1ccccc1)NNC(=O)COc1ccc(Cl)cc1,0.21
20,COc1ccc(-c2nc(N)ncc2-c2ccc(Cl)cc2)c(O)c1,1.03
21,COc1cc(/C=C(\C#N)C(=O)Nc2ccc3ccccc3c2)c([N+](=O)[O-])cc1OC,-0.75
22,O=C(COc1ccc(Cl)cc1)N1CCN(S(=O)(=O)c2ccc(Cl)cc2)CC1,1.62
